KCNQ1 act – potentiators or activators of human KCNQ1 potassium channel | P51787 | CHO-K1 KCNQ1, thallium flux FluxOR fluorescence; active compounds read high | B-score at 10 µM | hit rate 0.35% among 310,000;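 active means fluorescence ratio B-score, a plate-corrected score, at least three library SD, with initial intensity B-score within 5 SD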
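System: CHO-K1 cells stably expressing KCNQ1 / Medium: assay buffer for compound exposure, DMSO matched across wells / Reagent: thallium- and potassium-containing depolarizing buffer / Compound: one concentration, matched DMSO / Incubation: 20 min compound pretreatment at room temperature / Measured by: kinetic FluxOR fluorescence, 10 s baseline plus 110 s post-stimulus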
Kir21 block – Kir2.1 (mouse) channel inhibition; P35561; HEK293-Kir2.1, FluxOR thallium flux fluorescence; active compounds read low; B-score at 10 µM; hit rate 0.85% among 310,000; AID 1672;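 active means fluorescence ratio B-score at or below minus 3 SD of library scores, with starting-brightness B-score within 2 SD, cut at about -4.2 in these data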;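 further: channel flux triggered by added potassium and thallium sulfate stimulus; B-score of peak minus minimum fluorescence over baseline after thallium stimulus; more negative B-score means stronger Kir2.1 block with less thallium influx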
KCNK9 block – inhibitors of human KCNK9 two-pore domain potassium channel | hit rate 1.2% among 310,000 | HEK293 KCNK9, FluxOR thallium flux fluorescence; active compounds read low | Q9NPC2 | AID 488922 | B-score at 10 µM;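 active means ratio B-score over 3 SD below the library mean, with starting fluorescence within 5 SD of its mean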;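 further: negative B-score means less thallium flux so channel inhibition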
Target sequence (Q9NPC2 whole entry, looked up, the tested form may be a part): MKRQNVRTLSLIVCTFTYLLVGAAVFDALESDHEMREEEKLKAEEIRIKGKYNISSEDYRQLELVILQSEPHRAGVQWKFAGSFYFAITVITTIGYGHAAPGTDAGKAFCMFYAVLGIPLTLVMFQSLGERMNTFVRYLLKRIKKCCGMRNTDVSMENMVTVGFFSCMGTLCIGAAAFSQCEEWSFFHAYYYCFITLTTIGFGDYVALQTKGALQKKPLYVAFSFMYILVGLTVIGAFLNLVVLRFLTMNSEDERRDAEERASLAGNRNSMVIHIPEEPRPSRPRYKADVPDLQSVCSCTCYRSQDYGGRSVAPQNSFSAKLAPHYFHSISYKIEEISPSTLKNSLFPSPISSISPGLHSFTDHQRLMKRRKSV
KCNQ1 inh – blocks the human KCNQ1 potassium channel | hit rate 1.3% among 310,000 | B-score at 10 µM | CHO-K1 KCNQ1, FluxOR thallium flux fluorescence; active compounds read high;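 active means compounds whose thallium flux B-score, printed positive for inhibition, exceeds three library SD while starting fluorescence stays within three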;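 further: channel opened by potassium depolarization with thallium stimulus after 20 min compound exposure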
KCNK3 inh – human KCNK3 channel inhibition, primary screen | CHO-KCNK3 thallium flux, FluxOR fluorescence; active compounds read low | B-score at 10 µM | hit rate 0.84% among 340,000 | O14649 | AID 602410;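 active means B-score under library mean minus 4 SD, starting fluorescence ratio at most library mean plus 5 SD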;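 further: more negative B-score means stronger inhibition of thallium flux through KCNK3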
hERG rescue – compounds protecting human hERG from proarrhythmic drug block. Q12809. CHO-hERG, FluxOR thallium flux, dofetilide IC70 present. activation (rescue from dofetilide block), less the hit threshold, % at 10 µM. hit rate 0.51% among 310,000;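 active means activation above the mean of controls blocked by dofetilide plus 5 SD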;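 further: thallium influx through hERG after potassium depolarization seen as dye fluorescence rise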
* hit, by the source's call; i = inactive; · = not tested or not shown. In the library only some 3.7% were active in any assay of this set; here they are far more common.

SMILES	KCNQ1 act	Kir21 block	KCNK9 block	KCNQ1 inh	KCNK3 inh	hERG rescue
O=C(NC(=S)Nc1cccc(Cl)c1N1CCCCC1)c1cccs1	24*	-2.3	i	i	i	7.2*
O=C(CN(CC1CCCO1)C(=O)CNS(=O)(=O)c1ccccc1)NCc1ccco1 (stereo unspecified)	i	-0.85	i	i	i	7.2*
C=CS(=O)(=O)N(Cc1ccccc1Br)[C@H](CO)CC(C)C	·	·	·	·	i	·
CC(C)C[C@@H](CN(N=O)[C@@H](Cc1ccccc1)CN(C)N=O)N(CCc1ccccc1)N=O	i	0.64	i	i	i	-3
CCOc1cc(C2C(C(=O)OC)=C(C)N=C3SC(C)C(=O)N32)ccc1OC(C)=O (stereo unspecified)	i	-1.4	i	i	i	-3
CC(=O)c1cccc(NC(=O)C(C)OC(=O)c2ccc(-n3cnnn3)cc2)c1 (stereo unspecified)	·	·	·	·	i	·
N#Cc1ccccc1OCC(=O)N1CCN(C(=O)c2ccco2)CC1	i	-0.06	i	i	i	-6
CC(NC(=S)Nc1ccc([N+](=O)[O-])cc1)c1ccncc1 (stereo unspecified)	i	0.23	i	7*	i	0
O=C(OCc1nnc(-c2ccccc2)o1)c1ccc(Cl)cc1	i	0	i	i	i	-10
CCc1ccc(NC(=O)C(=O)NNC(=O)c2cccc(OC)c2)cc1	76*	1.5	i	i	i	38*
Cc1ccc2nc(/C(C#N)=C\c3cc(C)n(-c4cccc([N+](=O)[O-])c4)c3C)[nH]c2c1	i	-1.3	i	8*	i	-12
Cc1c(O)ccc2cc(S(=O)(=O)c3ccccc3)c(=O)oc12	i	-10	i	11*	i	-11
CCC(C)(C)NC(=O)C(c1cccc(OC)c1)N(C(=O)c1ccn[nH]1)c1cccc(OC)c1 (stereo unspecified)	i	-1.5	i	8*	i	-14
CC(Sc1n[nH]c(N)n1)C(=O)NC1CCCCC1C (stereo unspecified)	8*	1.8	i	i	i	-8
c1csc(-c2nc3c4ccccc4c4ccccc4c3[nH]2)c1	i	-0.01	i	i	-10*	-6
CCCSC1=C(C#N)C2(CCCCC2)C(C#N)=C(N)N1	i	-1.5	i	8*	i	-30
O=c1ccc(-c2nc3ccccc3n2Cc2ccc(Cl)cc2)c[nH]1	10*	-0.08	i	i	i	-12
CC(=O)N(Cc1ccc(F)cc1)C1=C(NCc2ccccc2)C(=O)c2ccccc2C1=O	i	-1.4	-7.9*	i	i	-9
COc1ccc(CCNC(=O)COc2cccc3c2OC(C)(C)C3)cc1OC	i	-5.8*	i	i	i	-14
CC1CCCC(C)N1/N=C/c1cc(Br)cc(Br)c1O (stereo unspecified)	i	0.68	i	i	i	-9
Cc1cc(Br)cc(/C=N/NC(=O)c2ccc3c(c2)OCO3)c1O	i	1.1	i	8*	i	-5
COc1ccc(C(=O)NC(Cn2ccnc2)C(C)(C)C)cc1OC1CCN(C(C)C)CC1 (stereo unspecified)	i	-0.08	i	i	i	-11
N#CC(c1ccccc1)N(CCCCl)C(=O)c1ccccc1 (stereo unspecified)	i	-4.6*	i	i	i	-7
COc1ccc(C(=O)CC(=O)C(=O)Nc2ccccc2Cl)cc1	i	0.21	i	i	i	13*
C=CCSc1nnc(NC(=O)C2CC(=O)N(c3ccc4c(c3)OCCO4)C2)s1 (stereo unspecified)	·	·	·	·	i	·
SMILES	KCNQ1 act	Kir21 block	KCNK9 block	KCNQ1 inh	KCNK3 inh	hERG rescue
COc1ccc(CCNC(=O)COC(=O)C23CC4CC(CC(C4)C2)C3)cc1	i	-7.3*	i	i	i	-12
Cc1cc(NC(=O)c2cc([N+](=O)[O-])ccc2Cl)no1	i	-1.7	i	i	i	-1
Cc1ccc(N2CCN(C(=O)Nc3cccc([N+](=O)[O-])c3)CC2C)cc1 (stereo unspecified)	i	0.01	i	6*	i	-18
CN1CCN(CC(=O)Nc2ccccc2Sc2ccccc2)CC1	i	-2.8	i	i	i	-4
O=C(O)C1SCCN1S(=O)(=O)c1ccc(N=NN2CCOCC2)cc1 (stereo unspecified)	i	2.4	i	i	i	-6
COc1ccc(CN(CCC(c2ccccc2)c2ccc(OC(C)C)cc2)C(=O)CCl)cc1OC (stereo unspecified)	i	0.23	i	i	i	-5
O=C(Cc1ccccc1)NC(C(=O)O)C(O)c1ccc([N+](=O)[O-])cc1 (stereo unspecified)	i	1.9	i	i	i	-2
COc1ccc(-c2oc3ccccc3c(=O)c2OCC(=O)O)cc1	i	1	i	i	i	-9
CCc1nn(CCCC(=O)NCc2ccccc2C)c(=O)c2cc3occc3n12	i	-2	i	i	i	-12
COc1cc(NC(=O)c2ccc(F)cc2)c(OC)cc1NC(=O)CN1CCOCC1	i	0	i	i	i	-7
CCOc1ccc(CNCCN2CCCC2)cc1	i	-2	i	7*	i	-9
NC[C@H](Cc1ccccc1)NCCCCC1CCCCC1	·	·	·	·	i	·
CN(Cc1ccccc1)C1CCN(Cc2ccccc2[N+](=O)[O-])CC1	i	-2.3	i	i	i	9.8*
Cc1ccc(-c2cc(C(=O)N3CCCc4ccccc43)c3ccccc3n2)cc1	i	2.1	i	i	i	-5
COc1ccc(-c2csc(NC(=O)Cc3ccccc3F)n2)c(OC)c1	i	0.85	-6.9*	i	i	-7
CCOc1ccccc1NC(=O)CSc1nnc(-c2ccco2)n1Cc1ccco1	i	-4	i	i	i	-4
COc1cc(C(=O)CCN2CCC(c3ccccc3)C2)cc(OC)c1OC (stereo unspecified)	11*	-1.3	i	i	i	-15
COc1cc(NC(=O)CSc2nc(C)c(C)c(C)n2)cc(OC)c1	i	0.23	i	i	i	7.5*
O=C1c2ccccc2C(Nc2ccc(F)c(Cl)c2)N1c1ccccn1 (stereo unspecified)	i	0.58	i	i	i	-8
O=C(Nc1ccn([C@H]2CC[C@@H](CO)O2)c(=O)n1)c1ccccc1	i	-0.21	i	i	i	-3
